Tests used:
Format in all cases: functional
[1] = test system: Mus musculus; experiment: Inhibitory activity against carrageenan induced paw edema in mice; parameters: concentration or dose not given beside the values
[2] = test system: Mus musculus; experiment: The compound was evaluated for inhibition of edema induced by PGE at […]
How it was run: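 Mice, six per group, dosed orally at 100 mg/kg. After 60 min, PGE2 (20 μg/0.01 mL) was injected subcutaneously into the right hind paw plantar surface. Edema was measured with a dial thickness gauge and the effect expressed as percent inhibition.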

[3] = species on record: Mus musculus; experiment: Analgesic activity in mice; parameters: concentration or dose not given beside the values
How it was run: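 Female albino mice (22 ± 2 g, local breed), groups of eight, dosed orally at 100 mg/kg as a suspension in 5% gum arabic syrup. After 1 h, 3% acetic acid was given ip at 300 mg/kg. Stretches were counted over 10 min, starting 5 min after injection. Percent activity = |n − n'|/n × 100 against syrup-only controls (n = 6).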

[4] = test system: Mus musculus; experiment: The compound was evaluated for inhibition of edema induced by serotonin at 250 ug/mL
How it was run: (§1)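 Female albino mice (22 ± 2 g, local breed), six per group, housed in eights with free food and water, acclimatised at least 2 days. Compound given orally at 100 mg/kg; 60 min later 0.01 mL of the phlogistic agent (histamine or serotonin) injected subcutaneously into the right hind paw plantar surface. Paw edema measured with a dial thickness gauge; effect expressed as percent inhibition.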

[5] = test system: Mus musculus; experiment: The compound was evaluated for inhibition of edema induced by histamine at 10 mg/mL; how it was run: as §1
[6] = test system: Mus musculus; experiment: Intestinal ulcerogenic activity at a dose of 300 mg/kg: 8 mice were considered for the test
How it was run: (§2)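 Fed animals were gavaged with compound on 3 consecutive days and killed 24 h after the last dose. Intestines were examined for ulcers. Read-out: ulcer incidence per group of 8 and lesion length (mm/mouse ± SE).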

[7] = test system: Mus musculus; experiment: Gastric ulcerogenic activity at a dose of 300 mg/kg: 8 mice were considered for the test
How it was run: (§3)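 Mice fasted 24 h with water available. Compound in methyl cellulose vehicle given by oral gavage at 0.5 mL/100 g body weight. Animals were killed after 4 h and stomachs examined for lesions under a dissecting microscope. Read-out: ulcer incidence per group of 8 and lesion length (mm/mouse ± SE).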

[8] = test system: Mus musculus; experiment: Gastric ulcerogenic activity at a dose of 100 mg/kg: 8 mice were considered for the test; how it was run: as §3
[9] = test system: Mus musculus; experiment: Gastric ulcerogenic activity at a dose of 300 mg/kg; how it was run: as §3
[10] = test system: Mus musculus; experiment: Intestinal ulcerogenic activity at a dose of 60 mg/kg:group of 8 mouse considered for the test; how it was run: as §2
[11] = test system: Mus musculus; experiment: The compound was evaluated for inhibition of edema induced by arachidonic acid at 1 mg/mL
How it was run: (§4)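 Mice, six per group, dosed orally at 100 mg/kg. After 60 min, 0.01 mL of phlogistic agent (arachidonic acid or bradykinin) was injected subcutaneously into the right hind paw plantar surface. Edema was measured by dial thickness gauge and the effect expressed as percent inhibition.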

[12] = test system: Mus musculus; experiment: Intestinal ulcerogenic activity at a dose of 100 mg/kg; how it was run: as §2
[13] = test system: Mus musculus; experiment: Intestinal ulcerogenic activity at a dose of 300 mg/kg; how it was run: as §2
[14] = test system: Mus musculus; experiment: Gastric ulcerogenic activity at a dose of 60 mg/kg: 8 mice were considered for the test; how it was run: as §3
[15] = test system: Mus musculus; experiment: Antiinflammatory activity against CPE in mice following peroral administration of 60 mg/kg; details: route oral
How it was run: (§5)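 Female albino mice (22 ± 2 g), six per group, dosed orally. After 60 min, 0.01 mL of 2% carrageenan was injected subcutaneously into the right hind paw plantar surface. Edema was read with a dial thickness gauge 3 h later. ED50 was given in mg/kg po with 95% confidence limits.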

[16] = test system: Mus musculus; experiment: Gastric ulcerogenic activity at a dose of 100 mg/kg; how it was run: as §3
[17] = test system: Mus musculus; experiment: The compound was evaluated for inhibition of edema induced by bradykinin at 100 ug/mL; how it was run: as §4
[18] = test system: Mus musculus; experiment: Intestinal ulcerogenic activity at a dose of 60 mg/kg; how it was run: as §2
[19] = test system: Mus musculus; experiment: Intestinal ulcerogenic activity at a dose of 100 mg/kg: 8 mice were considered for the test; how it was run: as §2
[20] = test system: Mus musculus; experiment: Gastric ulcerogenic activity at a dose of 60 mg/kg; how it was run: as §3
[21] = test system: Mus musculus; experiment: Intestinal ulcerogenic activity at a dose of 60 mg/kg: 8 mice were considered for the test; how it was run: as §2
[22] = test system: Mus musculus; experiment: Antiinflammatory activity against CPE in mice following peroral administration of 30 mg/kg; details: route oral; how it was run: as §5
[23] = test system: Mus musculus; experiment: Gastric ulcerogenic activity at a dose of 30 mg/kg:group of 8 mouse considered for the test; how it was run: as §3
[24] = test system: Mus musculus; experiment: Intestinal ulcerogenic activity at a dose of 30 mg/kg: group of 8 mice were considered for the test; how it was run: as §2
[25] = test system: Mus musculus; experiment: Intestinal ulcerogenic activity at a dose of 100 mg/kg: group of 8 mice were considered for the test; how it was run: as §2
[26] = test system: Mus musculus; experiment: Intestinal ulcerogenic activity at a dose of 300 mg/kg: group of 8 mice were considered for the test; how it was run: as §2
[27] = test system: Mus musculus; experiment: Intestinal ulcerogenic activity at a dose of 30 mg/kg; how it was run: as §2
[28] = test system: Mus musculus; experiment: Gastric ulcerogenic activity at a dose of 300 mg/kg:group of 8 mouse considered for the test; how it was run: as §3
[29] = test system: Mus musculus; experiment: Gastric ulcerogenic activity at a dose of 30 mg/kg; how it was run: as §3
[30] = test system: Mus musculus; experiment: Gastric ulcerogenic activity at a dose of 100 mg/kg:group of 8 mouse considered for the test; how it was run: as §3
[31] = test system: Mus musculus; experiment: Gastric ulcerogenic activity at a dose of 50 mg/kg: 8 mice were considered for the test; how it was run: as §3
[32] = test system: Mus musculus; experiment: Gastric ulcerogenic activity at a dose of 20 mg/kg: 8 mice were considered for the test; how it was run: as §3
[33] = test system: Mus musculus; experiment: Intestinal ulcerogenic activity at a dose of 20 mg/kg: 8 mice were considered for the test; how it was run: as §2
[34] = test system: Mus musculus; experiment: Intestinal ulcerogenic activity at a dose of 50 mg/kg: 8 mice were considered for the test; how it was run: as §2
[35] = test system: Mus musculus; experiment: Intestinal ulcerogenic activity at a dose of 50 mg/kg; how it was run: as §2
[36] = test system: Mus musculus; experiment: Intestinal ulcerogenic activity at a dose of 20 mg/kg; how it was run: as §2
[37] = test system: Mus musculus; experiment: Gastric ulcerogenic activity at a dose of 20 mg/kg; how it was run: as §3
[38] = test system: Mus musculus; experiment: Gastric ulcerogenic activity at a dose of 50 mg/kg; how it was run: as §3
[39] = test system: Mus musculus; experiment: Antiinflammatory activity against CPE in mice following peroral administration of 20 mg/kg; details: route oral; how it was run: as §5

Compound | Inhibition [1] | Inhibition [2] | Analgesic activity [3] | Inhibition [4] | Inhibition [5] | Ulcer incidence [6] | Ulcer incidence [7] | Ulcer incidence [8] | Lesion length [9] | Inhibition [11] | Lesion length [12] | Lesion length [13] | Ulcer incidence [14] | ED50 [15] | Lesion length [16] | Inhibition [17] | Lesion length [18] | Ulcer incidence [19] | Lesion length [20] | other results
O=c1oc2ccc(Cl)cc2n1CCc1ccccn1 | 62.3% | 64.8% | 96.96% | 10.5% | 9% | 1 number/group | 4 number/group | 1 number/group | 0.9 mm mice-1 | 42% | 0 mm mice-1 | 0.1 mm mice-1 | 0 number/group | 63 mg/kg | 0.2 mm mice-1 | 7% | 0 mm mice-1 | 0 number/group | 0 mm mice-1 | Ulcer incidence [10]: 0 number/group
O=c1oc2ccccc2n1CCc1ccncc1 | 59.1% | 62.2% | 96.06% | 9.4% | 7.6% | 2 number/group | 5 number/group | 0 number/group | 0.9 mm mice-1 | 38.9% | 0 mm mice-1 | 0.1 mm mice-1 | 0 number/group | 57 mg/kg | 0 mm mice-1 | 6.4% | 0 mm mice-1 | 0 number/group | 0 mm mice-1 | Ulcer incidence [21]: 0 number/group
COc1ccc(C(=O)c2ccc3c(c2)oc(=O)n3CCc2ccccn2)cc1 | 30.8% | – | 80.34% | 9.9% | 5.4% | – | – | – | – | 40% | – | – | – | – | – | 13% | – | – | – | –
O=C(c1ccc2c(c1)oc(=O)n2CCc1ccccn1)c1ccccc1Cl | 37.1% | 53% | 91.74% | 18.2% | 5% | – | – | – | 0.4 mm mice-1 | 46% | 0 mm mice-1 | 0.2 mm mice-1 | – | – | 0 mm mice-1 | 6.4% | – | – | – | ED50 [22]: 25.5 mg/kg; Ulcer incidence [23]: 0 number/group; Ulcer incidence [24]: 0 number/group; Ulcer incidence [25]: 0 number/group; Ulcer incidence [26]: 0 number/group; Lesion length [27]: 0 mm mice-1; Ulcer incidence [28]: 2 number/group; Lesion length [29]: 0 mm mice-1; Ulcer incidence [30]: 0 number/group
O=c1oc2ccccc2n1CCc1ccccn1 | 55.2% | 56.2% | 92.17% | 10.2% | 5.5% | 0 number/group | 4 number/group | 1 number/group | 0.7 mm mice-1 | 41.3% | 0 mm mice-1 | 0.07 mm mice-1 | 0 number/group | 55 mg/kg | – | 6% | 0 mm mice-1 | 0 number/group | 0 mm mice-1 | Ulcer incidence [21]: 0 number/group
O=c1oc2ccc(Cl)cc2n1CCc1ccncc1 | 68.5% | 68% | 100% | 13.1% | 11% | – | – | 1 number/group | – | 51.2% | 0.15 mm mice-1 | – | – | – | 0.4 mm mice-1 | 9% | – | 0 number/group | – | Ulcer incidence [31]: 0 number/group; Ulcer incidence [32]: 0 number/group; Ulcer incidence [33]: 0 number/group; Ulcer incidence [34]: 0 number/group; Lesion length [35]: 0 mm mice-1; Lesion length [36]: 0 mm mice-1; Lesion length [37]: 0 mm mice-1; Lesion length [38]: 0 mm mice-1; ED50 [39]: 18.2 mg/kg
CC(=O)c1ccc2c(c1)oc(=O)n2CCc1ccncc1 | 10.3% | – | 38.46% | – | – | – | – | – | – | – | – | – | – | – | – | – | – | – | – | –
